Data reported in ChEMBL document CHEMBL3243919, “11,12-Secoprostaglandins. 3. 8-Alkylthio(sulfinyl and sulfonyl)-12-hydroxyalkanoic acids and related compounds” (J Med Chem, 1977).
Active and inactive are the calls of the source. The rule behind the calls is not given here.

Tests used:
Mus musculus [1] = organism: Mus musculus; experiment: Binding affinity to prostanoid receptor in [8-14C]adenine-treated CD-1 mouse ovary assessed as increase in c-AMP production at 100 ug/ml after 30 mins by paper chromatographic analysis in presence of phosphodiesterase inhibitor theophylline relative to control; assay type: tissue-based; conditions: Female gonad
In short: (§1)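 Mouse ovaries, three per incubation (15-25 mg), preincubated 1 h at 37 °C with shaking in aerated Krebs-Ringer phosphate buffer pH 7.2 containing [8-14C]adenine. Theophylline and test compound (in Me2SO) were then added, with a further 30 min at 37 °C. Stopped with trichloroacetic acid, homogenized and centrifuged. [14C]-cAMP isolated, including paper chromatography. Result is fold increase over untreated ovaries.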

Mus musculus [2] = organism: Mus musculus; experiment: Binding affinity to prostanoid receptor in [8-14C]adenine-treated CD-1 mouse ovary assessed as increase in c-AMP production at 25 ug/ml after 30 mins by paper chromatographic analysis in presence of phosphodiesterase inhibitor theophylline relative to control; assay type: tissue-based; conditions: Female gonad; in short: as §1
Rattus norvegicus [3] = organism: Rattus norvegicus; experiment: Binding affinity to prostanoid receptor in rat lipocytes assessed as compound equivalent to cold PGE1 in displacing [3H]-PGE1 from receptor after 60 mins; assay type: cell-based
In short: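 Test compound incubated with 0.4 ng [3H]-PGE1 and 125 µg rat lipocyte binding preparation for 60 min at 37 °C. Bound [3H]-PGE1 then measured. Three test concentrations, run in duplicate.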

Mus musculus [4] = organism: Mus musculus; experiment: Binding affinity to prostanoid receptor in [8-14C]adenine-treated CD-1 mouse ovary assessed as increase in c-AMP production at 1 ug/ml after 30 mins by paper chromatographic analysis in presence of phosphodiesterase inhibitor theophylline relative to control; assay type: tissue-based; conditions: Female gonad; in short: as §1
Mus musculus [5] = organism: Mus musculus; experiment: Binding affinity to prostanoid receptor in [8-14C]adenine-treated CD-1 mouse ovary assessed as increase in c-AMP production at 200 ug/ml after 30 mins by paper chromatographic analysis in presence of phosphodiesterase inhibitor theophylline relative to control; assay type: tissue-based; conditions: Female gonad; in short: as §1
Mus musculus [6] = organism: Mus musculus; experiment: Binding affinity to prostanoid receptor in [8-14C]adenine-treated CD-1 mouse ovary assessed as increase in c-AMP production at 50 ug/ml after 30 mins by paper chromatographic analysis in presence of phosphodiesterase inhibitor theophylline relative to control; assay type: tissue-based; conditions: Female gonad; in short: as §1
Mus musculus [7] = organism: Mus musculus; experiment: Binding affinity to prostanoid receptor in [8-14C]adenine-treated CD-1 mouse ovary assessed as increase in c-AMP production at 10 ug/ml after 30 mins by paper chromatographic analysis in presence of phosphodiesterase inhibitor theophylline relative to control; assay type: tissue-based; conditions: Female gonad; in short: as §1
Homo sapiens [8] = organism: Homo sapiens; experiment: Binding affinity to prostanoid receptor in [8-14C]adenine-treated human psoriatic skin slices assessed as increase in c-AMP production at 100 ug/ml after 30 mins by paper chromatographic analysis relative to control
In short: (§2)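 Psoriatic skin biopsied from patients off medication ≥48 h, under sc 1-2% lidocaine, and cut into 10-30 mg slices. Preincubated with [14C]adenine about 60 min at 22 °C, then 45 min at 37 °C, then 30 min at 37 °C with test compound. Stopped with TCA to 2.5%, then pulverized at -70 °C and homogenized. Supernatant [14C]-cAMP expressed as fold over unmedicated slices; average of four experiments.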

Homo sapiens [9] = organism: Homo sapiens; experiment: Binding affinity to prostanoid receptor in [8-14C]adenine-treated human psoriatic skin slices assessed as increase in c-AMP production at 50 ug/ml after 30 mins by paper chromatographic analysis relative to control; in short: as §2
[10] = molecular target: T1, 15-hydroxyprostaglandin dehydrogenase [NAD(+)] (Homo sapiens, UniProt P15428); experiment: Metabolic stability of the compound assessed as 15-hydroxyprostanoid dehydrogenase (unknown origin)-mediated metabolite formation; assay type: ADME
T1 sequence (P15428 whole entry): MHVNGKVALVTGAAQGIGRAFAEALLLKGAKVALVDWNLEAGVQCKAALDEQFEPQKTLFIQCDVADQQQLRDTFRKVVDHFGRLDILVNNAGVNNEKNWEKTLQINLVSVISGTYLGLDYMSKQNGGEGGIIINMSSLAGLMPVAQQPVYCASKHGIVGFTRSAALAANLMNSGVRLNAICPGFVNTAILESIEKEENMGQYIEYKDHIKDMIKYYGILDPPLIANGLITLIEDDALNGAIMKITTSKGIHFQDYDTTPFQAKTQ

Homo sapiens [11] = organism: Homo sapiens; experiment: Binding affinity to prostanoid receptor in [8-14C]adenine-treated human psoriatic skin slices assessed as increase in c-AMP production at 25 ug/ml after 30 mins by paper chromatographic analysis relative to control; in short: as §2
Lymphocyte [12] = experiment: Inhibition of antigen-induced lymphocyte (unknown origin) transformation at 1 ug/mL relative to control; assay type: functional
Rattus norvegicus [13] = experiment: Antihypertensive activity in spontaneous hypertensive rat model up to 40 mg/kg, po; assay type: functional, organism-based; design: dose 40 mg/kg
In short: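 Spontaneously hypertensive rats dosed po at up to 40 mg/kg; antihypertensive effect assessed.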

Mus musculus [14] = organism: Mus musculus; experiment: Binding affinity to prostanoid receptor in [8-14C]adenine-treated CD-1 mouse ovary assessed as increase in c-AMP production at 0.1 ug/ml after 30 mins by paper chromatographic analysis in presence of phosphodiesterase inhibitor theophylline relative to control; assay type: tissue-based; conditions: Female gonad; in short: as §1
Homo sapiens [15] = organism: Homo sapiens; experiment: Binding affinity to prostanoid receptor in [8-14C]adenine-treated human psoriatic skin slices assessed as increase in c-AMP production at 200 ug/ml after 30 mins by paper chromatographic analysis relative to control; in short: as §2
Canis familiaris = experiment: Antisecretory activity in dog assessed as reduction of gastric acid release at 12.3 mg/kg, po; assay type: functional, organism-based; design: dose 12.3 mg/kg; conditions: Canis lupus familiaris, Stomach
In short: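 Given orally to dogs at 12.3 mg/kg; gastric acid antisecretory effect assessed.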

Lymphocyte [16] = experiment: Inhibition of antigen-induced lymphocyte (unknown origin) transformation at 10 ug/mL relative to control; assay type: functional
Mus musculus [17] = organism: Mus musculus; experiment: Binding affinity to prostanoid receptor in [8-14C]adenine-treated CD-1 mouse ovary assessed as increase in c-AMP production at 0.05 ug/ml after 30 mins by paper chromatographic analysis in presence of phosphodiesterase inhibitor theophylline relative to control; assay type: tissue-based; conditions: Female gonad; in short: as §1
Homo sapiens [18] = organism: Homo sapiens; experiment: Binding affinity to prostanoid receptor in [8-14C]adenine-treated human psoriatic skin slices assessed as increase in c-AMP production at 10 ug/ml after 30 mins by paper chromatographic analysis relative to control; in short: as §2
Mus musculus [19] = organism: Mus musculus; experiment: Binding affinity to prostanoid receptor in [8-14C]adenine-treated CD-1 mouse ovary assessed as increase in c-AMP production at 0.01 ug/ml after 30 mins by paper chromatographic analysis in presence of phosphodiesterase inhibitor theophylline relative to control; assay type: tissue-based; conditions: Female gonad; in short: as §1

Row | Compound | fold change (FC) (Mus musculus [1]) | fold change (FC) (Mus musculus [2]) | INH (Rattus norvegicus [3]) | fold change (FC) (Mus musculus [4]) | fold change (FC) (Mus musculus [7]) | other results
1 | CCCCCC(O)CCCC(CCCCCCC(=O)O)[S+](C)[O-] (mixture of isomers) | 57 | 40 | 7.14 µgequiv | 4 | – | –
2 | CCCCCC(O)CCCC(CCCCCCC(=O)O)SCCO (mixture of isomers) | 14 | 4 | – | 1.5 | – | –
3 | CCCCCC(O)CCCC(CCCCCCC(=O)O)C(C)=O (stereo not drawn) | 23 | 14 | 1700 ngequiv | 2 | 11 | fold change (FC) (Mus musculus [5]): 16; fold change (FC) (Mus musculus [6]): 16
4 | CS(=O)(=O)C(CCCCCCC(=O)O)CCCC(O)COc1ccc(F)cc1 (stereo not drawn) | 27 | 23 | 1.11 µgequiv | 1 | – | –
5 | CCCCC[C@H](O)CC[C@H]1CCC(=O)[C@@H]1CCCCCCC(=O)O | – | 26 | 10 ngequiv | 10 | 25 | fold change (FC) (Mus musculus [6]): 19
6 | CCCCCC(O)CCCC(CCCCCCC(=O)O)S(=O)(=O)CCO (mixture of isomers) | 10 | 2 | – | 0.7 | – | –
7 | CCCCCC(O)CCCC(CCCCCCC(=O)O)S(C)(=O)=O (mixture of isomers) | 38 | 27 | 0.67 µgequiv | 14 | 24 | fold change (FC) (Homo sapiens [8]): 3.5; fold change (FC) (Homo sapiens [9]): 3.4; Stability [10]: Stable; fold change (FC) (Homo sapiens [11]): 2.5; inhibition at 1 µg/mL (Lymphocyte [12]): 30%; Activity (Rattus norvegicus [13]): inactive; fold change (FC) (Mus musculus [14]): 2; fold change (FC) (Homo sapiens [15]): 2.7; Activity (Canis familiaris): inactive; inhibition at 10 µg/mL (Lymphocyte [16]): 88%
8 | CCCCCC(O)CCCCCS(=O)(=O)CCCCCCCC(=O)O (racemic) | 1 | 0.5 | – | – | – | –
9 | CCCCC[C@H](O)/C=C/[C@H]1[C@H](O)CC(=O)[C@@H]1CCCCCCC(=O)O [ALPROSTADIL] | – | – | – | 54 | – | fold change (FC) (Mus musculus [17]): 29; fold change (FC) (Homo sapiens [18]): 10; fold change (FC) (Mus musculus [14]): 25; fold change (FC) (Mus musculus [19]): 8; inhibition at 10 µg/mL (Lymphocyte [16]): 82%
10 | CCCCCC(O)CCCC(CCCCCCC(=O)O)SC (mixture of isomers) | 24 | 35 | 0.77 µgequiv | 2.5 | – | –
